# Assay results from ChEMBL document CHEMBL4689842, “EUbOPEN Chemogenomics Library wave 1” (2021).
# Tested on: Fibroblast
# Assay: Multiplex assay against human fibroblast
# Type: toxicity, cell-based
# In short: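 Per cents of healthy-nucleus cells form the tubulin, mitochondrial-mass and membrane-permeability phenotype values. Live cells were stained at seeding with Hoechst33342, BioTracker Green Microtubule Cytoskeleton Dye, MitoTracker Red and Annexin V Alexa Fluor 680. After compound addition they were imaged on a CQ1 microscope at 37°C and 5% CO2, and CellPathfinder machine-learning gating split them into Hoechst high-intensity objects or normal cells, normal cells into healthy, pyknosed or fragmented nuclei, and pyknosed cells into mitotic or apoptotic.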
# [1] = 12 h, 1 µM, compound concentration 1 uM, replicate 1
# [2] = 12 h, 1 µM, compound concentration 1 uM, replicate 2
# [3] = 12 h, 10 µM, compound concentration 10 uM, replicate 1
# [4] = 12 h, 10 µM, compound concentration 10 uM, replicate 2
# [5] = 24 h, 1 µM, compound concentration 1 uM, replicate 1
# [6] = 24 h, 1 µM, compound concentration 1 uM, replicate 2
# [7] = 24 h, 10 µM, compound concentration 10 uM, replicate 1
# [8] = 24 h, 10 µM, compound concentration 10 uM, replicate 2
# [9] = 48 h, 1 µM, compound concentration 1 uM, replicate 1
# [10] = 48 h, 1 µM, compound concentration 1 uM, replicate 2
# [11] = 48 h, 10 µM, compound concentration 10 uM, replicate 1
# [12] = 48 h, 10 µM, compound concentration 10 uM, replicate 2
smiles,measurement,setting,value
O=C(c1cc2c(cc1F)OC(c1ccc(F)cc1)(c1ccc(Cl)cc1Cl)O2)N1CCOCC1 (centres undefined),Population Apoptotic (%),[1],51%
same,Population Fragmented Nuclei (%),[1],18%
same,Population Healthy Nuclei (%),[1],47%
same,Population Hoechst High Intensity Objects (%),[1],13%
same,Population Membrane Permeable-Phenotype (%),[1],19%
same,Population Mitochondria Different-Phenotype (%),[1],6%
same,Population Mitotic Cells (%),[1],48%
same,Population Normal (%),[1],86%
same,Population Pyknosed Nuclei (%),[1],34%
same,Population Tubulin-Different-Phenotype (%),[1],56%
same,Total Cell Count,[1],112
same,Population Apoptotic (%),[2],50%
same,Population Healthy Nuclei (%),[2],68%
same,Population Hoechst High Intensity Objects (%),[2],7%
same,Population Membrane Permeable-Phenotype (%),[2],9%
same,Population Mitochondria Different-Phenotype (%),[2],12%
same,Population Mitotic Cells (%),[2],50%
same,Population Normal (%),[2],92%
same,Population Pyknosed Nuclei (%),[2],12%
same,Population Tubulin-Different-Phenotype (%),[2],15%
same,Total Cell Count,[2],78
same,Population Apoptotic (%),[3],71%
same,Population Fragmented Nuclei (%),[3],31%
same,Population Healthy Nuclei (%),[3],29%
same,Population Hoechst High Intensity Objects (%),[3],12%
same,Population Membrane Permeable-Phenotype (%),[3],4%
same,Population Mitochondria Different-Phenotype (%),[3],43%
same,Population Mitotic Cells (%),[3],28%
same,Population Normal (%),[3],87%
same,Population Pyknosed Nuclei (%),[3],38%
same,Population Tubulin-Different-Phenotype (%),[3],17%
same,Total Cell Count,[3],176
same,Population Fragmented Nuclei (%),[4],10%
same,Population Healthy Nuclei (%),[4],78%
same,Population Hoechst High Intensity Objects (%),[4],4%
same,Population Membrane Permeable-Phenotype (%),[4],47%
same,Population Mitochondria Different-Phenotype (%),[4],96%
same,Population Normal (%),[4],95%
same,Population Pyknosed Nuclei (%),[4],10%
same,Population Tubulin-Different-Phenotype (%),[4],100%
same,Total Cell Count,[4],52
same,Population Apoptotic (%),[5],26%
same,Population Fragmented Nuclei (%),[5],17%
same,Population Healthy Nuclei (%),[5],61%
same,Population Hoechst High Intensity Objects (%),[5],18%
same,Population Membrane Permeable-Phenotype (%),[5],18%
same,Population Mitochondria Different-Phenotype (%),[5],12%
same,Population Mitotic Cells (%),[5],73%
same,Population Normal (%),[5],81%
same,Population Pyknosed Nuclei (%),[5],21%
same,Population Tubulin-Different-Phenotype (%),[5],50%
same,Total Cell Count,[5],108
same,Population Apoptotic (%),[6],33%
same,Population Fragmented Nuclei (%),[6],5%
same,Population Healthy Nuclei (%),[6],88%
same,Population Hoechst High Intensity Objects (%),[6],10%
same,Population Membrane Permeable-Phenotype (%),[6],10%
same,Population Mitochondria Different-Phenotype (%),[6],15%
same,Population Mitotic Cells (%),[6],66%
same,Population Normal (%),[6],89%
same,Population Pyknosed Nuclei (%),[6],5%
same,Population Tubulin-Different-Phenotype (%),[6],21%
same,Total Cell Count,[6],85
same,Population Apoptotic (%),[7],67%
same,Population Fragmented Nuclei (%),[7],32%
same,Population Healthy Nuclei (%),[7],32%
same,Population Hoechst High Intensity Objects (%),[7],12%
same,Population Membrane Permeable-Phenotype (%),[7],2%
same,Population Mitochondria Different-Phenotype (%),[7],81%
same,Population Mitotic Cells (%),[7],32%
same,Population Normal (%),[7],87%
same,Population Pyknosed Nuclei (%),[7],35%
same,Population Tubulin-Different-Phenotype (%),[7],16%
same,Total Cell Count,[7],169
same,Population Apoptotic (%),[8],66%
same,Population Fragmented Nuclei (%),[8],8%
same,Population Healthy Nuclei (%),[8],62%
same,Population Hoechst High Intensity Objects (%),[8],6%
same,Population Membrane Permeable-Phenotype (%),[8],64%
same,Population Mitochondria Different-Phenotype (%),[8],100%
same,Population Mitotic Cells (%),[8],33%
same,Population Normal (%),[8],93%
same,Population Pyknosed Nuclei (%),[8],29%
same,Population Tubulin-Different-Phenotype (%),[8],100%
same,Total Cell Count,[8],58
same,Population Apoptotic (%),[9],42%
same,Population Fragmented Nuclei (%),[9],31%
same,Population Healthy Nuclei (%),[9],50%
same,Population Hoechst High Intensity Objects (%),[9],11%
same,Population Membrane Permeable-Phenotype (%),[9],15%
same,Population Mitochondria Different-Phenotype (%),[9],11%
same,Population Mitotic Cells (%),[9],57%
same,Population Normal (%),[9],88%
same,Population Pyknosed Nuclei (%),[9],18%
same,Population Tubulin-Different-Phenotype (%),[9],43%
same,Total Cell Count,[9],119
same,Population Apoptotic (%),[10],33%
same,Population Fragmented Nuclei (%),[10],18%
same,Population Healthy Nuclei (%),[10],73%
same,Population Hoechst High Intensity Objects (%),[10],12%
same,Population Membrane Permeable-Phenotype (%),[10],8%
same,Population Mitochondria Different-Phenotype (%),[10],5%
same,Population Mitotic Cells (%),[10],66%
same,Population Normal (%),[10],87%
same,Population Pyknosed Nuclei (%),[10],7%
same,Population Tubulin-Different-Phenotype (%),[10],37%
same,Total Cell Count,[10],90
same,Population Apoptotic (%),[11],80%
same,Population Fragmented Nuclei (%),[11],33%
same,Population Healthy Nuclei (%),[11],42%
same,Population Hoechst High Intensity Objects (%),[11],14%
same,Population Membrane Permeable-Phenotype (%),[11],1%
same,Population Mitochondria Different-Phenotype (%),[11],70%
same,Population Mitotic Cells (%),[11],20%
same,Population Normal (%),[11],85%
same,Population Pyknosed Nuclei (%),[11],24%
same,Population Tubulin-Different-Phenotype (%),[11],6%
same,Total Cell Count,[11],167
same,Population Apoptotic (%),[12],81%
same,Population Fragmented Nuclei (%),[12],34%
same,Population Healthy Nuclei (%),[12],56%
same,Population Hoechst High Intensity Objects (%),[12],12%
same,Population Membrane Permeable-Phenotype (%),[12],0%
same,Population Mitochondria Different-Phenotype (%),[12],90%
same,Population Mitotic Cells (%),[12],18%
same,Population Normal (%),[12],87%
same,Population Pyknosed Nuclei (%),[12],9%
same,Population Tubulin-Different-Phenotype (%),[12],3%
same,Total Cell Count,[12],133
